Assay outcomes deposited in PubChem by several laboratories.
Hsp70 activator: transcriptional activators of Hsp70 | 0.04% of 200,000 active | activation, % at 10 µM | HeLa Hsp70 promoter luciferase reporter, luminescence; scaled: vehicle 0, proteasome-inhibitor control 100%;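 active = activation above the mean across all tested compounds plus 3 SD, cutoff set per campaign, cut at about 5.5% in these data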;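 also: 100% = MG132 at 30 µM as the positive control and 0% = DMSO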
EP2 antag: blocks the human prostaglandin E2 receptor EP2; C6 glioma cells expressing human EP2, cAMP TR-FRET; cells stimulated with saturating PGE2; inhibition, % at 25 µM; 0.52% of 260,000 active; AID 1422;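 active = percent inhibition above 40 after rounding to a whole number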;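 also: rat C6 glioma host cells with rolipram phosphodiesterase inhibitor present; the protocol text gives 20 µM as final concentration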
Target sequence (P43116 whole entry, looked up): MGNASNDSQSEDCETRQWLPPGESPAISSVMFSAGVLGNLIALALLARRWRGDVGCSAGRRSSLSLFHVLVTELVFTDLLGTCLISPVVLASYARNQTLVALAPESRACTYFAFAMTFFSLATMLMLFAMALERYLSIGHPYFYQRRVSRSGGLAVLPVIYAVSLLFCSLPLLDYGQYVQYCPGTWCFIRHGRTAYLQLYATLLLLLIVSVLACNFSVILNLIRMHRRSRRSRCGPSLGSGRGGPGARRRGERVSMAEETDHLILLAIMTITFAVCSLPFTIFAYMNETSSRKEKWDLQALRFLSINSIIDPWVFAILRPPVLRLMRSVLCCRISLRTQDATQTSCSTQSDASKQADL
EP2 modulator: modulators of human EP2 prostaglandin E2 receptor. AID 940. 0.83% of 260,000 active. induction, % at 25 µM. EP2-expressing cells, cAMP HTRF FRET, PGE2 co-stimulation;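 active = compounds whose cAMP rise, as percent of the full-agonist control response, exceeds 60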;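 also: rat C6 glioma line stably carrying human EP2 under a CMV promoter; the protocol text gives 20 µM as final concentration; 100% = response of wells given 1 µM PGE2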
Dynein transport: blocks dynein driven cargo transport along microtubules. 3617.4 mouse cells, GR-EGFP nuclear translocation imaging; test concentration mostly 20 µM; stimulated with dexamethasone, 1 µM; active compounds read low. z-score, hits read low. 0.47% of 220,000 active;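 active = plate z-score of nuclear minus cytoplasmic receptor signal below a set negative limit, without overly bright fluorescence or cell loss, cut at about -3.5 in these data, passing the limit was not always enough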;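 also: z-score of nuclear minus cytoplasmic ring GR-EGFP intensity difference per well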
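Schedule: 48 h induction, then 1 h compound, then 30 min agonist, 37 °C. Buffer or medium: tetracycline-free induction medium containing charcoal-stripped FBS. Reagent: 1.0 µM final dexamethasone stimulus. Evaluation: nuclear versus cytoplasmic GR-EGFP signal, averaged per well. Signal: high-content fluorescence imaging after fixation.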
EP2 cAMP induct: EP2 receptor cAMP induction, counter-screens negative. shares compounds with EP2 modulator. C6 glioma EP2 cells, cAMP HTRF induction; plus low (about EC15) PGE2 agonist. calls only at 20 µM (by protocol). 47% of 1,300 active. AID 1080;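 active = cAMP induction above 50% in the main assay while under 30% in all four parallel counter assays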;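 also: rat C6 glioma cells stably expressing human EP2 receptor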
* hit, by the source's call; i = inactive; . = no result shown; + = active, no number. In the library only some 1.7% were active in any assay of this set; here they are far more common.

SMILES	Hsp70 activator	EP2 antag	EP2 modulator	Dynein transport	EP2 cAMP induct
CCCCOC(=O)CSc1nc(N)c(C#N)c(-c2ccc(OCC)cc2)c1C#N	-0.2	16.7	73.6*	-0.548	i
O=C(N/N=C/c1c[nH]c2ccccc12)c1cccc([N+](=O)[O-])c1	-0.2	5.6	-13.7	-0.177	.
CC(C)c1nc2sc3c(=O)[nH]cnc3c2c2c1CCCC2	.	9.0	43.0	-0.41	.
COc1ccc(C)cc1NC(=O)C1CC(=O)OC12CCCCC2 (configuration not stated)	-0.1	10.2	65.4*	0.341	i
COc1cc(C)c(NC(c2ccccc2)c2ccccc2)cc1OC	0.5	3.5	66.6*	-0.0582	+
Cn1cnc2c(N3CCCCC3)nccc21	-0.1	15.1	7.5	-0.683	.
COc1ccc(C2CC(c3cccs3)=NN2C(=O)c2ccc(Br)o2)cc1 (configuration not stated)	-0.3	8.9	51.3	1.89	i
Cc1ccc(-c2nnn(C3CCN(C(=O)c4cccc5c4C(=O)N(C)C5)CC3)n2)cc1	.	.	-37.3	.	.
CCc1ccc(OCc2n[nH]c(=S)n2C(C)CCCC(C)C)cc1 (configuration not stated)	0.3	4.4	68.8*	0.659	+
CCCn1c(CN2CCC(O)(c3ccccc3F)CC2)nc2ccccc21	.	12.1	-33.8	.	.
O=C(C1CC1)N1CCC[C@H]1Cn1nc(-c2ccc3c(c2)OCCO3)ccc1=O	.	.	-28.5	.	.
Cc1cc(C)c2c(=O)n(CC(=O)Nc3ccc(Cl)cc3)sc2n1	.	98.2*	-78.9	-1.67	.
COC(=O)c1ccccc1NC(=O)C(C)Oc1ccccc1 (configuration not stated)	-0.3	12.3	52.6	-0.581	i
CCOc1ccc(NC(=S)N(Cc2ccco2)Cc2cc3cccc(C)c3[nH]c2=O)cc1	.	11.4	-9.3	.	.
Cc1cccc(Cn2c(SCC(O)CCl)nc3c2c(=O)[nH]c(=O)n3C)c1 (configuration not stated)	.	9.9	15.1	.	.
COc1ccc(NS(=O)(=O)c2cc([N+](=O)[O-])ccc2N/N=C\c2c(C)[nH]c3ccccc23)cc1	-0.3	13.1	-36.6	-0.184	.
CC1CCc2c(sc3nc(C4CC4)n4c(SCC(=O)NCc5ccco5)nnc4c23)C1 (configuration not stated)	.	10.4	27.7	.	.
COc1ccc(C2=Nn3c(nnc3-c3ccc(OC)cc3)SC2)cc1	-0.2	4.7	91.5*	-0.588	+
COc1ccc(C(=O)N2N=C(c3ccccc3)CC2(O)C(F)(F)F)cc1 (configuration not stated)	0.8	10.5	83.0*	-0.39	+
Cc1cc(C)c2[nH]c(=O)c(CN(Cc3ccco3)C(=O)NC3CCCCC3)cc2c1	.	6.4	27.3	.	.
O=C(O)NCc1ccccc1 (tested in a mixture with another compound)	.	8.4	68.1*	.	+
C#CCOc1c(Cl)cc(C2C3=C(CCCC3=O)NC3=C2C(=O)CCC3)cc1Cl	.	11.4	-90.4	.	.
CCOc1ccc2cc(C#N)c(SCC(=O)NC(C)CC)nc2c1 (configuration not stated)	-0.2	19.1	69.2*	1.02	i
CCCCn1c(C)cc(C)c(S(=O)(=O)c2ccccc2C)c1=O	-0.4	10.9	78.0*	-1.08	+
CCOC(=O)c1c2ccc(OCC(=O)N/N=C/c3ccccc3C(F)(F)F)cc2n2ccccc12	-0.2	20.2	3.3	-0.619	.
SMILES	Hsp70 activator	EP2 antag	EP2 modulator	Dynein transport	EP2 cAMP induct
c1cnc(N2CCN(c3nc4ccccc4n4cnnc34)CC2)nc1	-0.5	2.7	-15.1	-0.548	.
O=C(CSc1nc2ccccc2o1)Nc1ccccc1N1CCCCCC1	-0.1	-0.4	70.8*	0.306	+
COc1cc2nc(N3CCN(C(=O)C4CCCO4)CC3)nc(N)c2cc1OC (configuration not stated)	0.0	17.6	6.3	0.0812	i
Cc1cccc(C(=O)Nc2ccc(NC(=O)/C=C/c3ccco3)cc2)c1	.	9.1	-27.9	.	.
Cc1cc(Oc2ccccc2)nc(NCc2ccccc2)n1	-0.2	10.6	65.8*	-0.633	+
Cc1ccc(C(=O)Oc2ccc(-c3nccc(-c4ccccn4)n3)cc2)cc1	0.0	9.3	39.5	-0.583	.
Cc1cccc(NC(=O)CSc2ncnc3c2oc2ccccc23)c1	-0.2	15.4	71.3*	-0.134	i
O=C(c1ccco1)N(CC1CCCO1)c1nc(-c2ccccc2)cs1 (configuration not stated)	-0.1	9.6	65.7*	-0.524	i
Cc1cccc(S(=O)(=O)N2CCC(CO)(Cc3ccccc3)CC2)c1	-0.1	11.9	-73.7	-0.612	.
O=C(CSc1ncnc2c1oc1ccccc12)Nc1cccc(F)c1	-0.1	13.4	67.4*	-0.967	i
Cc1cccc(C)c1N1CCN(c2ccc3nnc(C(F)(F)F)n3n2)CC1	0.3	4.1	69.6*	-0.161	+
COc1ccc(C(=O)CSc2nnc(COc3ccc(C#N)cc3)n2-c2ccccc2)cc1	-0.3	17.1	-14.0	-0.278	.
Cc1ccc2oc(=O)n(Cc3ccccc3OC(C)C)c2c1	-0.3	13.2	67.0*	1.12	+
CCN(Cc1cc(Cl)cc(C)c1O)Cc1c(O)ccc2ccccc12	.	37.8	54.1	.	i
CN(C)c1nc(N2CCOCC2)nc(N(c2ccccc2)c2ccccc2)n1	-0.1	9.1	65.9*	-0.565	i
CC(O)CN(Cc1ccc2c(c1)OCO2)Cc1cn[nH]c1-c1ccccc1 (configuration not stated)	.	3.1	-19.2	.	.
C(=N/n1c2ccccc2c2ccccc21)/c1ccco1	-0.4	12.0	65.0*	-0.619	+
COc1ccc2cc(CN(Cc3ccco3)C(c3nnnn3C3CCCCC3)C(C)C)c(=O)[nH]c2c1 (configuration not stated)	-0.5	10.8	65.7*	-0.332	+
Cc1ccc2nc(SCC(=O)NCc3ccco3)c(C)cc2c1	-0.3	7.2	68.6*	-0.25	+
c1ccc(-c2ccccc2OCCCN2CCCCC2)cc1	0.4	18.0	15.4	-0.235	.
O=S(=O)(Nc1ccccc1N1CCCCC1)c1ccc(Cl)s1	-0.1	5.5	68.8*	-0.0571	i
O=C(NCc1ccccc1)c1ccc(Br)o1	-0.2	9.2	15.6	0.574	.
CN1CCN(Cc2c(O)ccc3occ(C(=O)c4ccccc4)c23)CC1	-0.3	8.1	1.5	0.205	.
CC1Cc2ccccc2N1CC(=O)NC(c1ccccc1)c1ccccc1 (configuration not stated)	-0.2	9.8	72.0*	1.86	+
CCCCc1ccc(-n2c(Cc3cccs3)n[nH]c2=S)cc1	0.0	9.3	70.6*	-0.631	+
